Test results published in paper PMC7392586 (Circulation, 2020).
Where “and” joins values, the source holds several entries; their conditions need not be identical. Equal entries are not always repeated. Where two headings read alike, the source gives them in different places.

Legend:
[1] = system: ADP-induced platelet aggregation in platelet-rich plasma; test: Light transmittance aggregometry; assay type: in vivo, human; details: for %IPA using LTA with ADP 20 µmol/L: at 30 minutes (primary endpoint), mean±SD
[2] = system: platelet reactivity (P2Y12 reaction units); details: cited from earlier work; for HRPR (VerifyNow, cutoff PRU >208): 15 STEMI patients pretreated with ticagrelor
[3] = system: ADP-induced platelet aggregation in whole blood; test: Multiple electrode aggregometry; assay type: in vivo, human; details: % of patients
How it was run: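 STEMI patients not previously given a P2Y12 inhibitor. Hirudin-anticoagulated whole blood drawn at baseline and at 15 min, 30 min, 1, 2, 3 and 4–6 h after the study drug (bolus completion or oral ingestion); done at 2 centres. Blood diluted 1:2 in 0.9% NaCl, ADP-stimulated, aggregation recorded 6 min; AUC units. High residual reactivity: >46 U; percent of patients.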

[4] = system: platelet reactivity index; details: CANTIC study; cited from earlier work
[5] = system: ADP-induced platelet aggregation in whole blood; details: cited from earlier work; for mean platelet inhibition before the end of infusion / patients achieving 100% platelet inhibition: part 2 of the trial; for mean platelet inhibition before the end of infusion: cangrelor 4 μg/kg/min
platelet function = details: 16 cardiac arrest survivors with STEMI, cited from earlier work
platelet inhibition = details: pharmacodynamic data on cangrelor; cited from earlier work

Molecule: CCCCS(=O)(=O)N[C@@H](Cc1ccc(OCCCCC2CCNCC2)cc1)C(=O)O [Tirofiban]
- %IPA using LTA with ADP 20 µmol/L [1]: 95.0±8.9% and 95.0±9.0%
- HRPR rates (platelet aggregation >59% at LTA after ADP 20 µmol/L) ([1]; during drug infusion / within the first 2 hours): No patient

Molecule: CC(=O)Oc1cc2c(s1)CCN(C(C(=O)C1CC1)c1ccccc1F)C2 (stereo not shown) [Integral Prasugrel, Prasugrel]
- %IPA using LTA with ADP 20 µmol/L [1]: 6.3±11.4%

Molecule: CSCCNc1nc(SCCC(F)(F)F)nc2c1ncn2[C@@H]1O[C@H](COP(=O)(O)OP(=O)(O)C(Cl)(Cl)P(=O)(O)O)[C@@H](O)[C@H]1O [Cangrelor]
- %IPA using LTA with ADP 20 µmol/L [1]: 34.1±22.5%
- patients with PRU higher than 208 U during drug infusion ([2]; CANTIC study): No patient
- HRPR (VerifyNow, cutoff PRU >208) ([2]; at 15 minutes): 6.7%
- HRPR (VerifyNow, cutoff PRU >208) ([2]; at 1 hour): 0%
- HRPR rate (VerifyNow, cutoff PRU >208) ([2]; at the time of balloon inflation, 50 STEMI patients): 10%
- High residual platelet reactivity: AUC>46 using ADPtest (Multiplate) ([3]; at 15 minutes): 8.6%
- High residual platelet reactivity: AUC>46 using ADPtest (Multiplate) ([3]; at 30 minutes): ≈ 14%
- High residual platelet reactivity: AUC>46 using ADPtest (Multiplate) ([3]; at 2 hours): ≈ 14%
- nonresponders at vasodilator-stimulated phosphoprotein assay during drug infusion [4]: 3 out of 22
- mean IPA ([5]; infusion 4 μg/kg/min for up to 69 hours, at 24 hours, 14 patients with unstable angina or non–Q-wave MI, whole blood impedance aggregometry, ADP 3 μmol/L): 98.7±2.1%
- mean %IPA ([5]; infusion at 4 μg/kg/min, elective or urgent PCI, impedance aggregometry in heparinized blood, ADP 3 μmol/L): 99%
- mean platelet inhibition before the end of infusion [5]: 100%
- patients achieving 100% platelet inhibition [5]: 95%
- platelet function, median (Multiplate Analyzer) (platelet function; targeted temperature management, interquartile range 10 to 25): 18 U
- HRPR (Multiplate Analyzer, <46 U cutoff) (platelet function): none had HRPR
- degree of platelet inhibition (platelet inhibition): > 80%

Molecule: CC(=O)Oc1cc2c(s1)CCN(C(C(=O)C1CC1)c1ccccc1F)C2 (stereo not shown) [Chewed Prasugrel, Prasugrel]
- %IPA using LTA with ADP 20 µmol/L [1]: 10.5±11.0%

B1: abciximab (antibody, chains of the INN, looked up, V domains shown)
VH: EVQLQQSGTVLARPGASVKMSCEASGYTFTNYWMHWVKQRPGQGLEWIGAIYPGNSDTSYIQKFKGKAKLTAVTSTTSVYMELSSLTNEDSAVYYCTLYDGYYVFAYWGQGTLVTVSA
VL: EIVLTQSPVTLSVTPGDSVSLSCRASRDISNNLHWFQQTSHESPRLLIKYASQSMSGIPSRFSGSGSGTDFTLSINSVETEDFGMYFCQQTNSWPYTFGGGTKLEIK
modifications: Fab
- mean platelet inhibition before the end of infusion [5]: 100%
- patients achieving 100% platelet inhibition [5]: 100%
